Among the data in ChEMBL document CHEMBL2177066, “Opioid activity profiles of oversimplified peptides lacking in the protonable N-terminus” (J Med Chem, 2012) are Ki and IC50 values, retold here.

Where a SMILES comes first, the peptide text is derived from it. [ ]: non-standard residue; d: D form.

As a reminder, the Ki is the dissociation constant of the complex between target and ligand, obtained from inhibition or displacement. What is called IC50 is the concentration at which inhibition is half-maximal.

The target of assay [1] is Delta-type opioid receptor (Homo sapiens, UniProt P41143). The experiment in a line: Displacement of [3H]diprenorphine from human DOR expressed in HEK293 cells after 90 mins by liquid scintillation counting. The format is cell-based. A general note: In a radioligand displacement assay an active substance lowers the binding of a labelled ligand.
Chain of Delta-type opioid receptor (P41143 whole entry): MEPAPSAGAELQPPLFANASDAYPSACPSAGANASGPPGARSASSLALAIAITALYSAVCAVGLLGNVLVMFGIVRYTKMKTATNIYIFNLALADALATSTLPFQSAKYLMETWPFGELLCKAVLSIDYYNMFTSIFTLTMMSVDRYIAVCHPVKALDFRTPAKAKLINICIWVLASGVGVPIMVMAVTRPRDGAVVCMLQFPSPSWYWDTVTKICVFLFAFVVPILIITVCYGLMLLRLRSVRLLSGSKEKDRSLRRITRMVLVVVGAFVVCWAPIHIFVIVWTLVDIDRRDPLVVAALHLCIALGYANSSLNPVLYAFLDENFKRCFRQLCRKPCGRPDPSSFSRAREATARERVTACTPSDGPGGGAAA
Assay [2] has as its target Kappa-type opioid receptor (Homo sapiens, UniProt P41145). Briefly: Displacement of [3H]U69,593 from human KOR expressed in HEK293 cells after 90 mins by liquid scintillation counting. The class given is cell-based. An outline of the steps:
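Membranes from HEK-293 cells expressing human KOR incubated 90 min at 25 °C in 100 mM Tris-HCl with 0.3% BSA, with [3H]U69,593 at 2 nM. Nonspecific binding defined with 10 μM U50,488. Filtered on polyethylenimine-presoaked GF/C filters, washed with ice-cold 50 mM Tris-HCl pH 7.4, then scintillation counted. Run in triplicate, ≥3 experiments. Ki from IC50 by Cheng–Prusoff.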

Assay [3] addresses T1, Mu-type opioid receptor (Homo sapiens, UniProt P35372). The experiment in a line: biochemical.
In assay [4] the target is T1, Mu-type opioid receptor. The format is functional, cell-based, HEK293.
Assay [5] deals with T1, Mu-type opioid receptor. The experiment in a line: Partial agonist activity at human MOR expressed in HEK293 cells assessed as inhibition of forskolin-induced cAMP accumulation after 15 mins by cAMP EIA. The format is functional, cell-based. An outline of the steps: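 Whole HEK-293 cells stably expressing MOR, grown in MEM/10% FBS and plated at 85–95% confluence. Cells washed, placed in serum-free medium with 0.5 mM IBMX, and given 10 μM forskolin ± compound (0.01 nM–100 μM) for 15 min at 37 °C. Lysed in 0.1 N HCl; cAMP in supernatant measured by EIA. Triplicates averaged for IC50 and Emax (% vehicle), 5–6 independent experiments.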
A general note: Changes in cAMP serve as a functional read-out for many G protein-coupled receptors.

T1 sequence (P35372 whole entry): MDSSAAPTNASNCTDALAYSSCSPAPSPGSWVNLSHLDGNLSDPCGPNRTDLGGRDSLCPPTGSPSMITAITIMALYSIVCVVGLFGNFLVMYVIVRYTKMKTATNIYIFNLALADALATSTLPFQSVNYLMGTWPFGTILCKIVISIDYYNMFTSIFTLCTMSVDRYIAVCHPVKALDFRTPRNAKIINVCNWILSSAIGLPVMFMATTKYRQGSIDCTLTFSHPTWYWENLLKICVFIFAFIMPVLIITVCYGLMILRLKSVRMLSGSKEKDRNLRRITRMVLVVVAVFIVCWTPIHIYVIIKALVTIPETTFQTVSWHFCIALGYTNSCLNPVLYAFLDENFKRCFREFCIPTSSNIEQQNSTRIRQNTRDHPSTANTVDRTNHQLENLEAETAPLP
Chain of Kappa-type opioid receptor (P41145 whole entry): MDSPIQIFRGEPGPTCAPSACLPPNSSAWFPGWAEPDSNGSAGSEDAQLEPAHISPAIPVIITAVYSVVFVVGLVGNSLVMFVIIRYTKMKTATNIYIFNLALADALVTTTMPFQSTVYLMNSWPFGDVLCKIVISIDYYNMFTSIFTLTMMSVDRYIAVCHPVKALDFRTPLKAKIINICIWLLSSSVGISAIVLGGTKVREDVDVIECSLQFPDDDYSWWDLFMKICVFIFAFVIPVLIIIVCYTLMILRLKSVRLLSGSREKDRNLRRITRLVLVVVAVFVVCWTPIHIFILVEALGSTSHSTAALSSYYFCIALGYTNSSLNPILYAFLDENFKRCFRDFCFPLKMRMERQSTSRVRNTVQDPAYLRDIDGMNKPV

For `CC(=O)N[C@@H](Cc1c[nH]c2ccccc12)C(=O)N[C@@H](Cc1ccccc1)C(=O)NCC(N)=O` (Ac-Trp-Phe-Gly-NH2), the Ki in assay [1] was found to be 0.0121 µM; in assay [2] it was 33 µM; at Mu-type opioid receptor [3] it was 74 µM.

Regarding `CC(=O)N[C@H](Cc1c[nH]c2ccccc12)C(=O)N[C@@H](Cc1ccccc1)C(N)=O` (Ac-[dW]-Phe-NH2), the figures for the Ki (in assay [1]; in assay [2]; at Mu-type opioid receptor [3]) were 0.024 µM, above 100 µM and 0.0155 µM, respectively. Further, at Mu-type opioid receptor [4], the IC50 was above 100 µM.

As to `NC(=O)[C@H]1CC(=O)NCCC(=O)N[C@H](Cc2c[nH]c3ccccc23)C(=O)N[C@@H](Cc2ccccc2)C(=O)N1`, the Ki was above 100 µM in assay [1], above 100 µM in assay [2] and 0.0059 µM at Mu-type opioid receptor [3]. This compound displayed an IC50 at Mu-type opioid receptor [4] of 0.037 µM.

`CC(=O)N[C@H](CCCNC(=N)N)C(=O)N[C@@H](Cc1ccccc1)C(=O)NCC(N)=O`: the Ki (in assay [1]; in assay [2]; at Mu-type opioid receptor [3]) was above 100 µM in each case.

Turning to `CC(=O)N[C@H](Cc1cnc[nH]1)C(=O)N[C@@H](Cc1ccccc1)C(N)=O`, the Ki (in assay [1]; in assay [2]; on Mu-type opioid receptor [3]) was above 100 µM each time.

With `CC(=O)N[C@H](CCCCN)C(=O)N[C@@H](Cc1ccccc1)C(N)=O`, the Ki (in assay [1]; in assay [2]; at Mu-type opioid receptor [3]) was above 100 µM in each case.

In the case of `CC(=O)N[C@H](Cc1c[nH]c2ccccc12)C(=O)N[C@@H](Cc1ccccc1)C(=O)NCC(N)=O` (Ac-[dW]-Phe-Gly-NH2), the Ki in assay [1] was above 100 µM; in assay [2], above 100 µM; on Mu-type opioid receptor [3], 0.0056 µM. Moreover, the IC50 at Mu-type opioid receptor [5] was 0.2 µM.

`CC(=O)N[C@H](Cc1cnc[nH]1)C(=O)N[C@@H](Cc1ccccc1)C(=O)NCC(N)=O`: the Ki (in assay [1]; in assay [2]; on Mu-type opioid receptor [3]) was above 100 µM in each case.

For the compound `CC(=O)N[C@H](CCCCN)C(=O)N[C@@H](Cc1ccccc1)C(=O)NCC(N)=O`, the Ki (in assay [1]; in assay [2]; at Mu-type opioid receptor [3]) was above 100 µM in each case.

In the case of `CC(=O)N[C@H](CCCNC(=N)N)C(=O)N[C@@H](Cc1ccccc1)C(N)=O`, the Ki (in assay [1]; in assay [2]; on Mu-type opioid receptor [3]) was above 100 µM each time.
